The values below come from ChEMBL document CHEMBL3272012, “5-(Tetradecyloxy)-2-furancarboxylic acid and related hypolipidemic fatty acid-like alkyloxyarylcarboxylic acids” (J Med Chem, 1977).

In data set [1] the test system is Rattus norvegicus. The data set is described as follows: Increase in cholesterol level in Wistar rat liver at 406 umol/kg/day administered through diet for 4 days. In kind it is ADME, organism-based. Conditions: in vivo, po, 96 h.
For data set [2], the system named is Rattus norvegicus. As to the kind of experiment: Hypolipidemic activity in Wistar rat assessed as reduction in plasma triglyceride level at 406 umol/kg/day administered through diet for 4 days. In kind it is functional. Conditions: 96 h.
In data set [3] the test system is Rattus norvegicus. As to the kind of experiment: Increase in liver weight in Wistar rat at 406 umol/kg/day administered through diet for 4 days. Conditions: in vivo, po, 96 h. In kind it is ADME, organism-based.
Data set [4] relates to Rattus norvegicus. The data set is described as follows: Hypolipidemic activity in Wistar rat assessed as reduction in plasma cholesterol level at 406 umol/kg/day administered through diet for 4 days. In kind it is functional. As to conditions: 96 h. The procedure, abridged: (§1)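 Young male Wistar rats, 170-190 g at start, in groups of six, given compound mixed into Purina Lab Chow ad libitum for 4 or 10 days as stated. Daily dose was calculated from food consumption and body weight. Plasma was taken by cardiac puncture at the end and cholesterol measured by automated procedure. Results are % reduction versus a concurrent untreated control group, with Student's t test.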

In data set [5] the test system is Rattus norvegicus. As to the kind of experiment: Increase in liver weight in Wistar rat at 312 umol/kg/day administered through diet for 10 days. As to conditions: in vivo, po, 240 h. In kind it is ADME, organism-based.
In data set [6] the test system is Rattus norvegicus. The data set is described as follows: Increase in cholesterol level in Wistar rat liver at 312 umol/kg/day administered through diet for 10 days. Conditions: in vivo, po, 240 h. In kind it is ADME, organism-based.
The test system of data set [7] is Rattus norvegicus. As to the kind of experiment: Hypolipidemic activity in Wistar rat assessed as reduction in plasma triglyceride level at 312 umol/kg/day administered through diet for 10 days. In kind it is functional. Conditions: 240 h. The procedure, abridged:
(§2)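 Young male Wistar rats, 170-190 g initial weight, six per group, fed drug mixed thoroughly into Purina Lab Chow ad libitum for the stated days; daily dose calculated from food consumption and body weight. Bled by cardiac puncture at end; plasma cholesterol and triglycerides by automated procedures, expressed as percent reduction versus simultaneous untreated controls; Student's t test.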

The test system of data set [8] is Rattus norvegicus. As to the kind of experiment: Hypolipidemic activity in Wistar rat assessed as reduction in plasma cholesterol level at 312 umol/kg/day administered through diet for 10 days. As to conditions: 240 h. In kind it is functional. In a few lines: as §1
Data set [9] relates to Rattus norvegicus. The data set is described as follows: Hypolipidemic activity in Wistar rat assessed as reduction in plasma cholesterol level at 339 umol/kg/day administered through diet for 4 days. As to conditions: 96 h. In kind it is functional. The procedure, abridged:
as §1

For data set [10], the system named is Rattus norvegicus. As to the kind of experiment: Increase in liver weight in Wistar rat at 339 umol/kg/day administered through diet for 4 days. In kind it is ADME, organism-based. As to conditions: in vivo, po, 96 h.
The test system of data set [11] is Rattus norvegicus. The data set is described as follows: Increase in cholesterol level in Wistar rat liver at 339 umol/kg/day administered through diet for 4 days. In kind it is ADME, organism-based. Conditions: in vivo, po, 96 h.
In data set [12] the test system is Rattus norvegicus. As to the kind of experiment: Hypolipidemic activity in Wistar rat assessed as reduction in plasma triglyceride level at 339 umol/kg/day administered through diet for 4 days. In kind it is functional. As to conditions: 96 h. In a few lines:
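Young male Wistar rats (170-190 g initial weight), groups of six, were fed compound mixed into lab chow ad libitum for 4 or 10 days alongside an untreated control group. Daily dose was calculated from food consumption and body weight. Rats were bled by cardiac puncture, and plasma triglyceride was measured by automated procedure. Results are expressed as percent reduction from simultaneous controls, with Student's t test.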

Data set [13] deals with Rattus norvegicus. The data set is described as follows: Hypolipidemic activity in Wistar rat assessed as reduction in plasma cholesterol level at 472 umol/kg/day administered through diet for 4 days. In kind it is functional. Conditions: 96 h. The procedure, abridged: (§3)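 Young male Wistar rats, 170-190 g initial weight, groups of six, given compound mixed thoroughly into Purina Lab Chow ad libitum for 4 or 10 days as stated. Daily dose calculated from food consumption and body weight. Bled by cardiac puncture at end of treatment; plasma cholesterol measured by automated procedure. Expressed as percent reduction versus simultaneous untreated control group; Student's t test.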

The test system of data set [14] is Rattus norvegicus. The data set is described as follows: Increase in cholesterol level in Wistar rat liver at 472 umol/kg/day administered through diet for 4 days. Conditions: in vivo, po, 96 h. In kind it is ADME, organism-based.
In data set [15] the test system is Rattus norvegicus. The data set is described as follows: Increase in liver weight in Wistar rat at 472 umol/kg/day administered through diet for 4 days. In kind it is ADME, organism-based. As to conditions: in vivo, po, 96 h.
For data set [16], the system named is Rattus norvegicus. As to the kind of experiment: Hypolipidemic activity in Wistar rat assessed as reduction in plasma triglyceride level at 472 umol/kg/day administered through diet for 4 days. As to conditions: 96 h. In kind it is functional.
In data set [17] the test system is Rattus norvegicus. As to the kind of experiment: Increase in liver weight in Wistar rat at 477 umol/kg/day administered through diet for 4 days. In kind it is ADME, organism-based. Conditions: in vivo, po, 96 h.
Data set [18] relates to Rattus norvegicus. As to the kind of experiment: Hypolipidemic activity in Wistar rat assessed as reduction in plasma cholesterol level at 477 umol/kg/day administered through diet for 4 days. In kind it is functional. As to conditions: 96 h. In a few lines: as §3
For data set [19], the system named is Rattus norvegicus. As to the kind of experiment: Hypolipidemic activity in Wistar rat assessed as reduction in plasma triglyceride level at 477 umol/kg/day administered through diet for 4 days. In kind it is functional. As to conditions: 96 h.
The subject of data set [20] is Rattus norvegicus. As to the kind of experiment: Increase in cholesterol level in Wistar rat liver at 477 umol/kg/day administered through diet for 4 days. In kind it is ADME, organism-based. Conditions: in vivo, po, 96 h.
The subject of data set [21] is Rattus norvegicus. As to the kind of experiment: Hypolipidemic activity in Wistar rat assessed as reduction in plasma cholesterol level at 311 umol/kg/day administered through diet for 10 days. In kind it is functional. As to conditions: 240 h. In a few lines: as §1
Data set [22] relates to Rattus norvegicus. The data set is described as follows: Increase in liver weight in Wistar rat at 311 umol/kg/day administered through diet for 10 days. In kind it is ADME, organism-based. As to conditions: in vivo, po, 240 h.
Data set [23] has as its system Rattus norvegicus. As to the kind of experiment: Increase in cholesterol level in Wistar rat liver at 311 umol/kg/day administered through diet for 10 days. In kind it is ADME, organism-based. As to conditions: in vivo, po, 240 h.
For data set [24], the system named is Rattus norvegicus. As to the kind of experiment: Hypolipidemic activity in Wistar rat assessed as reduction in plasma triglyceride level at 311 umol/kg/day administered through diet for 10 days. In kind it is functional. As to conditions: 240 h. The procedure, abridged: as §2
Data set [25] concerns Rattus norvegicus. As to the kind of experiment: Increase in liver weight in Wistar rat at 385 umol/kg/day administered through diet for 4 days. As to conditions: in vivo, po, 96 h. In kind it is ADME, organism-based.
The test system of data set [26] is Rattus norvegicus. The data set is described as follows: Hypolipidemic activity in Wistar rat assessed as reduction in plasma cholesterol level at 385 umol/kg/day administered through diet for 4 days. In kind it is functional. As to conditions: 96 h. In a few lines: as §1
In data set [27] the test system is Rattus norvegicus. As to the kind of experiment: Hypolipidemic activity in Wistar rat assessed as reduction in plasma triglyceride level at 385 umol/kg/day administered through diet for 4 days. In kind it is functional. Conditions: 96 h. The procedure, abridged: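 Young male Wistar rats (170-190 g initial weight), groups of six, fed test compound mixed into Purina Lab Chow ad libitum; daily dose calculated from food consumption and body weight. Bled by cardiac puncture at end of treatment; plasma triglycerides measured by automated procedure. Results given as percent reduction versus a simultaneous untreated control group, with significance by Student's t test.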

Data set [28] deals with Rattus norvegicus. As to the kind of experiment: Increase in cholesterol level in Wistar rat liver at 385 umol/kg/day administered through diet for 4 days. In kind it is ADME, organism-based. Conditions: in vivo, po, 96 h.

As for `CCCCCCCCCCCCCCOc1ccc(COC(C)=O)cc1`, the Activity in data set [1] turned out to be 11%; in data set [3], 17%. In addition, the figures for the inhibition in vivo at 406 µmol/kg in [2] and in data set [4] were 62% and 22%, respectively.
As to `CCCCCCCCCCCCCCOc1ccc(C(=O)CC(=O)OCCNC(C)=O)cc1`, the Activity in data set [5] is given as 15%; in data set [6] it was 8%. The inhibition in vivo at 312 µmol/kg in data set [7] turned out to be 60%; in data set [8], 35%.
With `CCCCCCCCCCCCCCCCOc1ccc(C(=O)CC(=O)OC)cc1`, the inhibition in vivo at 339 µmol/kg in [9] worked out at 32%; in data set [12], 57%. Moreover, the Activity in [10] is 18%; in data set [11], 2%.
Regarding `CCCCCCCCCCCCCCOc1ccc(CC(=O)OC)cc1`, the values for the inhibition in vivo at 472 µmol/kg in [13] and in data set [16] were 0% and 23%, respectively. Moreover, the Activity was found to be 0% in [14] and 8% in [15].
Take `CCCCCCCCCCCCCCOc1ccc(CO)cc1`: the values for the Activity in [17] and in [20] were 17% and 33%, respectively. Moreover, the inhibition in vivo at 477 µmol/kg turned out to be 35% in data set [18] and 41% in data set [19].
Regarding `CCCCCCCCCCCCCCCCOc1ccc(C(=O)CC(=O)O)cc1`, the results for the inhibition in vivo at 311 µmol/kg in data set [21] and in data set [24] were 29% and 49%, respectively. In addition, the Activity in data set [22] and in [23] was 0% each time.
Turning to `CCCCCCCCCCCCCCOc1ccc(COC(=O)OCC)cc1`, the Activity amounted to 11% in [25] and 12% in data set [28]. Also, the inhibition in vivo at 385 µmol/kg in data set [26] is 38%; in data set [27], 70%.
